Sampled rows, rich in hits. Any-hit rate of the full collection: about 3.7%.
Yeast growth inh: growth inhibitors of yeast BB579 in restrictive medium, primary screen, yeast lifespan-shortening project, S. cerevisiae. OD615, 48 h. inhibition, % at 10 µM. hit rate 0.51% among 140,000;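 active = inhibition above a set limit, 3 SD over the mean compound inhibition, cut at about 44% in these data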
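controls = amphotericin B 10 µg/mL, positive | assay system = DeaD yeast strain BB579 | schedule = 48 h compound exposure at 30 °C after 4 h preincubation | detection = OD615 turbidity measurement | medium = restrictive CSMM-D medium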
Yeast lifespan up: compounds extending yeast replicative lifespan, primary screen, S. cerevisiae, OD615 | hit rate 0.68% among 130,000 | inhibition of the nicotinamide effect, % at 10 µM | S. cerevisiae growth with nicotinamide; deaD strain in restrictive glucose medium;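 active = inhibition above a set limit, placed 3 SD over the median of all compounds, cut at about 26% in these data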
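Assay system: engineered S. cerevisiae DeaD replicative-lifespan strain, galactose-grown log-phase cells; medium: restrictive CSMM-D dextrose medium; also added: nicotinamide, 1.5 mM, co-present with compound; schedule: 48 h compound exposure at 30 °C, humidified; detection: absorbance at 615 nm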
HMGR II inh: inhibitors of E. faecalis class II HMGR, primary screen, biochemical, Enterococcus faecalis; HMG-CoA reductase (Enterococcus faecalis, mvaE); purified E. faecalis HMGR, NADPH absorbance 340 nm kinetic; inhibition, % at 10 µM; hit rate 0.41% among 190,000; AID 1066, 2008;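 active = inhibition above a set limit, the median over all tested compounds plus 3 SD, cut at about 9.5% in these data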;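 also: enzyme runs in reverse so mevalonate oxidation gives rising NADPH absorbance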
RAM network inh: inhibitors of the yeast RAM network, primary screen, dse1pr::URA3 reporter, 5-FOA selection. S. cerevisiae dse1pr::URA3 reporter, 5-FOA growth OD615, 2 d; analog-sensitive cbk1-as2 kinase mutant strain. inhibition, % at 50 µM. hit rate 1.8% among 190,000;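 active = inhibition above a set limit, 3 SD over mean compound inhibition, cut at about 8.4% in these data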;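 also: inhibition rescues growth on 5-FOA so higher OD means more RAM inhibition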
INS promoter inh: inhibitors of insulin promoter-driven GFP, primary screen, imaging, TRM-6 cells, eGFP reporter, cell count; inhibition, % at 2 µM; hit rate 0.9% among 130,000; reporter expression induced with tamoxifen;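 active = inhibition above the mean plus 3 SD, with well images judged a real hit on visual review, cut at about 60% in these data, passing the limit was not always enough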
Numbers stand for hits; . = inactive; / = no result shown.

SMILES | Yeast growth inh | Yeast lifespan up | HMGR II inh | RAM network inh | INS promoter inh
O=C(Nc1nc(-c2ccccn2)cs1)c1ccc(Cl)s1 | 95 | . | . | . | /
O=C(Cc1cccc2ccccc12)Nc1ccc(OC(F)F)c(Cl)c1 | . | . | . | . | .
COc1ccc(C(C)NC(=O)c2ccccc2)cc1 (stereo not given) | . | 83.7 | . | . | .
Cc1ccc(S(=O)(=O)NCC(=O)OCC(=O)c2c(N)n(C)c(=O)n(C)c2=O)cc1 | . | . | . | . | .
Cc1cc2ccc(C)c(C)c2nc1SCC(=O)c1cccs1 | . | . | . | 8.6 | .
Cc1cc(C(=O)COC(=O)c2ccc(O)cc2)c(C)n1Cc1ccco1 | . | . | . | . | .
O=C(Nc1nc(-c2ccc(Cl)s2)cs1)c1cccs1 | . | . | . | . | /
Cc1cc(SCn2nnc3ccccc3c2=O)nc2ccccc12 | . | . | 115 | . | .
CC(NC(=O)Nc1ccccc1F)C(C)(C)C (stereo not given) | / | / | . | . | .
Cc1nn(-c2cccc(C(F)(F)F)c2)c(Cl)c1/C=N/Nc1cccc(C(=O)O)c1 | 94 | . | . | . | .
CCOC(=O)c1cc(-c2ccc(C)cc2)n(CCC(=O)NC(C)CC)c1C (stereo not given) | . | . | . | . | .
CCN(CC)CCN(CC(=O)N(C1CCCCC1)C1CCCCC1)C(=O)c1ccco1 | / | / | . | . | .
Cc1cccc(NC(=O)CSc2nc3[nH]ncc3c(=O)[nH]2)c1C | . | . | . | 11.0 | .
N#CC(c1ccccc1)C1CCN(Cc2ccccc2)CC1 (stereo not given) | . | . | . | . | .
COc1cc(NC(=O)Cn2c(=O)n(CC3CCCO3)c(=O)c3ccccc32)cc(OC)c1 (stereo not given) | / | / | . | 10 | .
CCCOc1ccc(Cn2c(=O)oc3ccc(C)cc32)cc1OC | . | / | . | 8.6 | .
COc1ccc(C(=O)C23CC4CC(C2)CC(C(=O)c2ccc(OC)cc2)(C4)C3)cc1 | / | / | . | 9.1 | /
CCOc1ccc(/C=C/[N+](=O)[O-])c2ccccc12 | 56 | . | . | . | .
C=CCN(CC=C)S(=O)(=O)c1ccc2nc(NC(=O)C(C)C)sc2c1 | . | 76 | . | . | .
CCCCNC(=O)/C(C#N)=c1\s/c(=C\c2ccccc2OC(F)F)c(=O)n1CCCOC | . | . | . | 9.2 | /
CCOC(=O)c1ccc2c(c1)n(CCO)c(C)[n+]2CC | . | 71 | . | . | .
Cc1c(OCc2ccc(C(=O)O)o2)ccc2c3c(c(=O)oc12)CCC3 | . | . | . | 9.4 | .
O=C(O)c1cccc(NC(=S)N/N=C/c2cccc(O)c2)c1 | / | / | . | . | 77.8
COCC1CCN(Cc2cn[nH]c2-c2cc(OC)c(OC)c(OC)c2)CC1 | / | / | 11 | . | /
CN1CC=C2C(C#N)=C(N)C(C#N)(C#N)[C@H](c3cccc(Cl)c3)C2C1 (stereo not given in full) | . | . | . | . | .
SMILES | Yeast growth inh | Yeast lifespan up | HMGR II inh | RAM network inh | INS promoter inh
CC(C)c1ccc(C2C3CSCC=C3C(C#N)=C(N)C2(C#N)C#N)cc1 (stereo not given) | . | 29 | . | . | .
Cn1c(SCc2ccccc2F)nnc1-c1ccccn1 | / | / | . | . | .
CCCC(=O)N1CCN(c2ccc([N+](=O)[O-])cc2Cl)CC1 | . | . | . | . | .
O=C(NCCCO)C(=O)NCc1ccccn1 | / | / | . | . | /
CSC1=N/C(=C\c2cccc(F)c2)C(=O)S1 | . | . | . | . | .
COc1ccc(CC/C(C)=N\NC(N)=O)cc1 | . | . | . | . | .
Cc1ccc2c(c1)CCCN2C(=O)c1ccoc1C | . | . | . | . | .
Cc1ccccc1NC(=S)NC1CCN(Cc2ccccc2)CC1 | . | . | . | . | .
CCOC(=O)c1c(C)oc2c1c(C=NCc1ccccn1)c(O)c1ccccc12 | . | 31 | . | . | /
O=C(Nc1ccc2nc(-c3ccco3)[nH]c2c1)c1ccco1 | . | . | . | . | 82
Cc1c(NC(=O)c2cccc(-c3cc4ccccc4oc3=O)c2)cccc1-c1nc2ncccc2o1 | . | . | . | . | /
CC(C)c1cc(C(=O)OCC(=O)NC(=O)NCc2ccco2)c(O)c(C(C)C)c1 | / | / | . | . | /
CC(C)=C1C(=O)NN(c2ccc(C)c(Cl)c2)C1=O | . | 45 | . | . | .
CN(C)c1ccc([C@@H]2[C@@H]([N+](=O)[O-])[C@H]3C=Cc4ccccc4N3[C@H]2C(=O)c2ccc(Cl)cc2)cc1 | . | 32 | . | . | /
O=C(Nc1nc(N2C(=O)c3ccccc3C2=O)n(-c2ccccc2)n1)c1ccccc1 | . | . | . | . | .
COc1ccc(NC(=O)CN(C)C2CCCCC2)c([N+](=O)[O-])c1 | . | . | . | . | .
CC(=O)c1ccc(N2CCN(C(=O)CCCc3nc4ccccc4s3)CC2)cc1 | . | . | . | 9.3 | .
O=C1CC(c2ccccc2)CC(O)=C1C=NCCN1CCN(C(=O)Nc2ccccc2)CC1 (stereo not given) | . | 92 | . | . | .
CN(C)c1ccc(/C=C/c2ccc3ccccc3[n+]2C)cc1 | 66 | . | . | . | /
CCSc1nnc(NC(=O)CCCOc2ccc(C)cc2)s1 | / | / | . | . | .
COc1cc(NC(c2ccccc2)c2ccccc2)cc(OC)c1OC | / | / | . | 8.4 | /
CC1CCC2C(=O)N(c3ccc(S(=O)(=O)c4ccccc4)cc3)C(=O)C2C1 (stereo not given) | . | . | . | . | .
COc1cc(O)c2c(c1)OC(C)(C)CC2=O | . | . | . | . | .
O=C(c1cc(COc2c(F)cccc2F)on1)N1CCc2ccccc2C1 | / | / | . | . | /
Cc1cc(C)nc(SC2=CS(=O)(=O)c3ccccc32)n1 | . | . | . | . | .
SMILES | Yeast growth inh | Yeast lifespan up | HMGR II inh | RAM network inh | INS promoter inh
COc1ccc(CC(=O)OCC(=O)NCc2ccc(Cl)cc2)cc1 | / | / | . | . | /
CCC(=O)Nc1ccc(C(=O)CSc2nnc(-c3ccccc3F)n2CCc2ccccc2)cc1 | . | . | . | . | .
C=CCN1C(=O)/C(=C\c2ccc(Oc3nc(N4CCOCC4)nc(N4CCOCC4)n3)c(OC)c2)SC1=S | / | / | . | . | .
O=P(CO)(Cc1ccccc1)Cc1ccccc1 | . | 55 | . | . | .
CC(=O)Nc1nc(N2C(=O)c3ccccc3C2=O)n(-c2ccccc2)n1 | . | . | . | . | 76
CC1CCN(c2nncc3ccccc23)CC1 | . | 29.6 | . | . | /

Assay outcomes (PubChem)
